{
  "source": "ChEMBL document CHEMBL5653613",
  "about": "(Mol Cancer Ther, 2013)",
  "key": {"[1]": {"tested_on": "ZR-75-1", "experiment": "Induction of polyploidy in human ZR-75-1 cells at 5 umol/L by microscopic analysis", "assay_type": "functional, cell-based", "conditions": "dose 5.0 µmol/L, time 72.0 hrs, TDE = time-dependent effect"}, "[2]": {"tested_on": "T47D", "experiment": "Induction of polyploidy in human T47D cells assessed as cells with 4N chromosome contents at 5 uM incubated for 24 hrs by PI staining based flow cytometry (reference value: 35)", "assay_type": "functional"}, "[3]": {"tested_on": "ZR-75-1", "experiment": "Inhibition of clonogenic growth in human ZR-75-1 cells incubated for 10 days by Hema-3 staining based microscopy", "assay_type": "functional, cell-based", "conditions": "dose 1-5 µmol/L, time 10.0 day", "method_in_brief": "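Colonies were stained with Hema-3, photographed under a microscope with a CCD camera, counted in duplicate, and expressed as % of control. Results are shown from 1 of 2 experiments.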"}, "[4]": {"tested_on": "T47D", "experiment": "Induction of polyploidy in human T47D cells at 5 umol/L incubated for 72 hrs by microscopic analysis relative to control", "assay_type": "functional", "conditions": "dose 5 µmol/L, at 5 µM", "method_in_brief": "(§1)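 Cells stained with Hema-3 and photographed under a light microscope with CCD camera. Polyploid cells scored as percent of the population.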"}, "[5]": {"tested_on": "MCF7", "experiment": "Induction of polyploidy in human MCF7 cells assessed as cells with 16N chromosome contents at 5 uM incubated for 48 hrs by PI staining based flow cytometry (reference value: 0)", "assay_type": "functional"}, "[6]": {"tested_on": "ZR-75-1", "experiment": "Induction of polyploidy in human ZR-75-1 cells with RON-/- by microscopic analysis", "assay_type": "functional, cell-based", "method_in_brief": "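Cells (2 106 per 60-mm dish) transiently transfected for 48 hours with 1 nmol/L scrambled or RON-specific siRNA, with knockdown confirmed by anti-RON Western blot. […] Polyploidy monitored and photographed by microscopy, with untransfected and scrambled-siRNA cells as comparators.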"}, "[7]": {"tested_on": "T47D", "experiment": "Induction of polyploidy in human T47D cells at 1 umol/L incubated for 72 hrs by microscopic analysis relative to control", "assay_type": "functional", "conditions": "dose 1 µmol/L, at 1 µM", "method_in_brief": "as §1"}, "[8]": {"tested_on": "T47D", "experiment": "Induction of polyploidy in human T47D cells assessed as cells with 4N chromosome contents at 5 uM incubated for 48 hrs by PI staining based flow cytometry (reference value: 35)", "assay_type": "functional"}, "[9]": {"experiment": "Effect on paclitaxel resistance in human ZR-75-1 cells with compound-induced polyploidy assessed as change in paclitaxel-induced cytotoxicity by measuring increase in paclitaxel IC50 at 5 umol/L preincubated for 72 hrs followed by compound washout and subsequent paclitaxel treatment for 72 hrs by MTS assay", "assay_type": "functional, cell-based"}, "[10]": {"tested_on": "ZR-75-1", "experiment": "Induction of polyploidy in human ZR-75-1 cells assessed as cells with 8N chromosome contents at 5 uM incubated for 24 hrs by PI staining based flow cytometry (reference value: 0)", "assay_type": "functional"}, "[11]": {"tested_on": "MCF7", "experiment": "Induction of polyploidy in human MCF7 cells assessed as cells with 8N chromosome contents at 5 uM incubated for 72 hrs by PI staining based flow cytometry (reference value: 0)", "assay_type": "functional"}, "[12]": {"tested_on": "ZR-75-1", "experiment": "Induction of polyploidy in human ZR-75-1 cells at 5 umol/L incubated for 72 hrs by microscopic analysis relative to control", "assay_type": "functional", "conditions": "dose 5 µmol/L, at 5 µM", "method_in_brief": "as §1"}, "[13]": {"tested_on": "MCF7", "experiment": "Induction of polyploidy in human MCF7 cells assessed as cells with 2N chromosome contents at 5 uM incubated for 24 hrs by PI staining based flow cytometry (reference value: 52)", "assay_type": "functional"}, "[14]": {"tested_on": "ZR-75-1", "experiment": "Induction of polyploidy in human ZR-75-1 cells assessed as cells with 2N chromosome contents at 5 uM incubated for 72 hrs by PI staining based flow cytometry (reference value: 48)", "assay_type": "functional"}, "[15]": {"tested_on": "ZR-75-1", "experiment": "Inhibition of cell proliferation of human ZR-75-1 cells with RON-/- at 5 umol/L incubated for 72 hrs followed by media replacement without compound measured upto 10 days by microscopic analysis", "assay_type": "functional, cell-based", "conditions": "dose 5.0 µmol/L"}, "[16]": {"tested_on": "T47D", "experiment": "Induction of polyploidy in human T47D cells assessed as cells with 2N chromosome contents at 5 uM incubated for 24 hrs by PI staining based flow cytometry (reference value: 48)", "assay_type": "functional"}, "[17]": {"tested_on": "ZR-75-1", "experiment": "Induction of apoptosis in human ZR-75-1 cells assessed as viable cells at 5 umol/L incubated for 3 days by Annexin V/PI staining based flow cytometry (reference value: 95 %)", "assay_type": "functional", "conditions": "ZR-75-1, 72 h, dose 5 µmol/L, time 3 day, read-out: Activity"}, "[18]": {"tested_on": "MCF7", "experiment": "Induction of polyploidy in human MCF7 cells assessed as cells with 8N chromosome contents at 5 uM incubated for 48 hrs by PI staining based flow cytometry (reference value: 0)", "assay_type": "functional"}, "[19]": {"experiment": "(§2) Effect on doxorubicin resistance in human ZR-75-1 cells with compound-induced polyploidy assessed as change in doxorubicin-induced cytotoxicity by measuring increase in DOX IC50 at 5 umol/L preincubated for 72 hrs followed by compound washout and subsequent doxorubicin treatment for 72 hrs by MTS assay", "assay_type": "functional, cell-based"}, "[20]": {"tested_on": "T47D", "experiment": "Downregulation of histone H3 expression in human T47D cells at 5 umol/L incubated upto 72 hrs by Western blot analysis", "assay_type": "functional, cell-based", "conditions": "dose 5.0 µmol/L", "method_in_brief": "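Cells were treated with 5 µmol/L for 0, 24, 48 and 72 h. Lysates were immunoblotted for AURK-B, phospho-Ser10 histone H3 and total histone H3, with β-actin reprobe as the loading control. Detection by enhanced chemiluminescence.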"}, "[21]": {"tested_on": "T47D", "experiment": "Induction of polyploidy in human T47D cells assessed as cells with 16N chromosome contents at 5 uM incubated for 48 hrs by PI staining based flow cytometry (reference value: 0)", "assay_type": "functional"}, "[22]": {"tested_on": "MCF7", "experiment": "Induction of apoptosis in human MCF7 cells assessed as early cells at 5 umol/L incubated for 3 days by Annexin V/PI staining based flow cytometry (reference value: 0.1 %)", "assay_type": "functional", "conditions": "dose 5 µmol/L; time 3 day; at 5 µM"}, "[23]": {"tested_on": "T47D", "experiment": "Induction of cell cycle arrest at metaphase in human T47D cells assessed as disorganization of multipolar mitotic spindles at 5 umol/L preincubated for 24 hrs followed by extensive compound washout and subsequent culturing in compound-free media measured upto 3 days by immunofluorescence staining based analysis", "assay_type": "functional", "conditions": "dose 5.0 µmol/L"}, "[24]": {"tested_on": "T47D", "experiment": "Induction of polyploidy in human T47D cells assessed as cells with 16N chromosome contents at 5 uM incubated for 24 hrs by PI staining based flow cytometry (reference value: 0)", "assay_type": "functional"}, "[25]": {"experiment": "as §2, with “T47D” for “ZR-75-1”, “doxorubicin” for “DOX”", "assay_type": "functional, cell-based"}, "[26]": {"tested_on": "T47D", "experiment": "Disruption of microtubule dynamics in human T47D cells assessed as lack of chromosomal segregation at 5 umol/L incubated for 24 hrs by immunofluorescence staining based analysis", "assay_type": "functional, cell-based", "conditions": "dose 5.0 µmol/L", "method_in_brief": "(§3)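 T-47D cells (1 × 10^6/dish) in RPMI-1640 with 5% FBS were treated with or without 5 µmol/L for 24, 48 and 72 h. Cells were fixed in cold acetone and stained with mouse anti-α-tubulin or anti-γ-tubulin, then an FITC anti-mouse IgG secondary, plus DAPI. Fluorescence microscopy, 200× magnification.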"}, "[27]": {"tested_on": "ZR-75-1", "experiment": "Induction of apoptosis in human ZR-75-1 cells assessed as late cells at 5 umol/L incubated for 3 days by Annexin V/PI staining based flow cytometry (reference value: 3.8 %)", "assay_type": "functional", "conditions": "dose 5 µmol/L; time 3 day; at 5 µM"}, "[28]": {"tested_on": "T47D", "experiment": "Induction of apoptosis in human T47D cells assessed as late cells at 5 umol/L incubated for 3 days by Annexin V/PI staining based flow cytometry (reference value: 2.9 %)", "assay_type": "functional", "conditions": "dose 5 µmol/L; time 3 day; at 5 µM"}, "[29]": {"tested_on": "MCF7", "experiment": "Induction of polyploidy in human MCF7 cells assessed as cells with 16N chromosome contents at 5 uM incubated for 24 hrs by PI staining based flow cytometry (reference value: 0)", "assay_type": "functional"}, "[30]": {"tested_on": "T47D", "experiment": "Disruption of microtubule dynamics in human T47D cells assessed as formation of multipolar spindles at 5 umol/L incubated upto 72 hrs by immunofluorescence staining based analysis", "assay_type": "functional, cell-based", "conditions": "dose 5.0 µmol/L", "method_in_brief": "as §3"}, "[31]": {"tested_on": "MCF7", "experiment": "Induction of polyploidy in human MCF7 cells assessed as cells with 16N chromosome contents at 5 uM incubated for 72 hrs by PI staining based flow cytometry (reference value: 0)", "assay_type": "functional"}, "[32]": {"tested_on": "ZR-75-1", "experiment": "Cytotoxicity against human ZR-75-1 cells at 1 to 2.5 umol/L incubated for 72 hrs by MTS assay", "assay_type": "functional, cell-based", "conditions": "dose 1-2.5 µmol/L"}},
  "note": "pIC50: −log10 of the molar value. Active and inactive are the calls of the source. The calls are words filed in the database; no cut-off is given here.",
  "data": [
    {"smiles": "CCOc1ccn(-c2ccc(F)cc2)c(=O)c1C(=O)Nc1ccc(Oc2ccnc(N)c2Cl)c(F)c1", "note": "[BMS-777607]", "values": [
      {"measurement": "Activity", "setting": "[1]", "value": "Tde"},
      {"measurement": "Activity", "setting": "[2]", "value": 20},
      {"measurement": "inhibition", "setting": "[3]", "value": "Dose-Dependent Effect"},
      {"measurement": "Activity", "setting": "[4]", "value": 78, "unit": "%"},
      {"measurement": "Activity", "setting": "[5]", "value": 0},
      {"measurement": "Activity", "setting": "[6]", "value": "Active"},
      {"measurement": "Activity", "setting": "[7]", "value": 14, "unit": "%"},
      {"measurement": "Activity", "setting": "[8]", "value": 22},
      {"measurement": "pIC50", "setting": "[9]", "value": 7.68},
      {"measurement": "Activity", "setting": "[10]", "value": 14},
      {"measurement": "Activity", "setting": "[11]", "value": 29},
      {"measurement": "Activity", "setting": "[12]", "value": 82, "unit": "%"},
      {"measurement": "Activity", "setting": "[13]", "value": 15.5},
      {"measurement": "Activity", "setting": "[14]", "value": 5},
      {"measurement": "inhibition", "setting": "[15]", "value": "inactive"},
      {"measurement": "Activity", "setting": "[16]", "value": 7.5},
      {"measurement": "viability at 5 µM", "setting": "[17]", "value": 88.5, "unit": "%"},
      {"measurement": "Activity", "setting": "[18]", "value": 25.5},
      {"measurement": "pIC50", "setting": "[19]", "value": 5.93},
      {"measurement": "Activity", "setting": "[20]", "value": "inactive"},
      {"measurement": "Activity", "setting": "[21]", "value": 18.5},
      {"measurement": "Activity", "setting": "[22]", "value": 0.2, "unit": "%"},
      {"measurement": "Activity", "setting": "[23]", "value": "Active"},
      {"measurement": "Activity", "setting": "[24]", "value": 10},
      {"measurement": "pIC50", "setting": "[25]", "value": 5.85},
      {"measurement": "Activity", "setting": "[26]", "value": "Active"},
      {"measurement": "Activity", "setting": "[27]", "value": 7.4, "unit": "%"},
      {"measurement": "Activity", "setting": "[28]", "value": 8.1, "unit": "%"},
      {"measurement": "Activity", "setting": "[29]", "value": 0},
      {"measurement": "Activity", "setting": "[30]", "value": "Active"},
      {"measurement": "Activity", "setting": "[31]", "value": 0},
      {"measurement": "Activity", "setting": "[32]", "value": "inactive"}
    ]}
  ]
}
